# Assay outcomes deposited in PubChem BioAssay by several laboratories.
# TROY NFkB inh: TROY signaling inhibition; 360,000 tested, 0.98% active; Q293 LMP1-TROYcd NF-kB luciferase reporter, 4 h; inhibition, % at 10 µM;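 active = compounds whose plate-normalised and pattern-corrected inhibition of the luciferase reporter signal at the single screening dose is 50% or more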
# HIF activator: HIF pathway transcriptional activation; U2OS HRE-luciferase reporter, luminescence; normalized: DMSO 0%, desferrioxamine 100%; activation, % at 7.5 µM (by protocol); 300,000 tested, 0.32% active; AID 1910;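 active = mean activation of at least 10% of the iron chelator positive control signal, with at least half of replicates also reaching 10%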
# NR2E3 ag-1: human photoreceptor-specific nuclear receptor agonism | CHO-S Gal4-NCOR/VP16-NR2E3 two-hybrid, luciferase | inhibition of corepressor binding, % at 3.98 µM | 360,000 tested, 0.35% active;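 active = inhibition above the mean of all tested compounds plus 3 SD, cut at about 70% in these data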;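 note: 0% = DMSO with NR2E3 transfected cells and 100% = cells lacking NR2E3 construct; higher means lower luciferase signal from less NR2E3 corepressor binding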
# Target sequence (Q9Y5X4 whole entry, looked up, the tested form may be a part): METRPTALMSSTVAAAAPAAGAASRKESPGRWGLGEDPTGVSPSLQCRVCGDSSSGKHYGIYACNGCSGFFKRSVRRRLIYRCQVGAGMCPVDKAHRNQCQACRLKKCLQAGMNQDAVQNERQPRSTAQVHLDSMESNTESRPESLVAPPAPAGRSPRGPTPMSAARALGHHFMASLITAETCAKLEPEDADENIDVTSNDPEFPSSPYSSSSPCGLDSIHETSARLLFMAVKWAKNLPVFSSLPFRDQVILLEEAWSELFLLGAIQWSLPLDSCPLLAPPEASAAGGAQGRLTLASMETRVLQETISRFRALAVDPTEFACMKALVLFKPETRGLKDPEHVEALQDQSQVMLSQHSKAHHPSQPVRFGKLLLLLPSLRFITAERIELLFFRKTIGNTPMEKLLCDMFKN
# EBV LMP1 NFkB: inhibitors of Epstein-Barr LMP1-induced NF-kappaB reporter; LMP1-induced NF-kappaB luciferase reporter cells, luminescence; 350,000 tested, 0.69% active; inhibition, % at 12.5 µM; AID 504558; in the data active = inhibition above about 41%;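 note: 0% = neutral control wells and 100% = reference inhibitor control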
# NR2E3 ag-2: NR2E3 (human) agonism; GST-NR2E3/biotin-RetCOR TR-FRET, 1536-well; 320,000 tested, 0.12% active; inhibition of corepressor binding, % at 4.78 µM;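 active = percent inhibition above the cutoff of mean plus 3 SD of all tested compounds, set per screening campaign, cut at about 20% in these data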;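 note: 0% = DMSO wells and 100% = biotin wells as full block of FRET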
#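 Material – GST-tagged NR2E3 plus biotinylated RetCOR corepressor · Quantity – NR2E3 fusion 1.35 nM · Times – 5 h incubation at 4 °C · Medium – pH 7.5 Tris-based buffer · Technique – TR-FRET, Eu(K)-anti-GST donor, streptavidin-D2 acceptor, ex 340, em 617/671 nm · Benchmarks – high control biotin, low control 0.6% DMSO · Format – 1536-well plates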
# Numbers without * were called inactive; . = no result given. In the library only some 2% were active in any assay of this set; here they are far more common.
SMILES,TROY NFkB inh,HIF activator,NR2E3 ag-1,EBV LMP1 NFkB,NR2E3 ag-2
COc1ccc(NC(=S)c2ccc(N(C)C)cc2)cc1,-61.0,35.5*,-122.5,-17.6,-3.4
Cn1c(O)c(N=NC(=S)Nc2ccccc2F)c2cc(S(=O)(=O)N3CCOCC3)ccc21,35.5,0.7,-12.1,38.8,.
COc1cc(C(=O)N/N=C/c2ccc(OC(=O)c3ccccc3Cl)cc2)ccc1O,52.5*,-0.5,10.4,-3.0,-0.5
CCOc1cc(CNc2ccc3c(c2)OCCO3)cc(Br)c1OC,85.3*,1.5,45.6,31.7,2.6
Cc1ccc(CNC(=O)COC(=O)CN2C(=O)C3CC=CCC3C2=O)cc1 (configuration not stated),-7.6,.,-14.5,3.7,.
CCN(CC(=O)NCc1ccc(F)cc1)CC(=O)Nc1cc(S(=O)(=O)N(C)C)ccc1C,-7.7,.,0.3,43.6*,1.1
O=C(CSCc1nc2ccccc2[nH]1)Nc1ccccc1,-13.8,-0.1,-14.0,59.5*,1.3
COc1ccc(Cl)c(OC)c1C(=O)NC(=O)Nc1c(F)cc(F)cc1F,-7.2,19.4*,13.3,2.7,2.0
COCCNC(=S)N(CCc1c(C)[nH]c2ccc(OC)cc12)Cc1cccnc1,13.7,0.0,13.6,42.0*,-1.9
CCN(C[C@H]1N[C@@](Cc2ccccc2)(C(=O)OC)[C@H]2C(=O)N(Cc3ccccc3)C(=O)[C@@H]12)C(=O)Nc1ccc(C(F)(F)F)cc1,50.2*,.,22.4,4.0,.
CC(=O)NC(c1ccc(Cl)cc1Cl)c1ccc2cccnc2c1O (configuration not stated),28.5,246.1*,-12.0,68.6*,.
C/C(=N\NC(=O)CCc1ccc(S(=O)(=O)N2CCOCC2)cc1)c1ccc(OC(F)F)cc1,-8.0,-0.8,1.1,-5.2,-2.5
CS(=O)(=O)c1ncc(Cl)c(C(=O)Nc2ccc(N3CCOCC3)cc2)n1,21.9,0.6,1.0,34.6,1.7
CC(=O)OC1CC2(C)/C(=N\O)CCC2C2CCc3cc(O)ccc3C12 (configuration not stated),12.7,0.6,-18.4,-3.7,.
FC(F)(F)c1ccccc1Cc1c(-c2ccc(Cl)cc2)nc2c3ccccc3ccn12,-68.9,.,-28.4,.,.
O=C(O)c1cccc(-n2cccc2/C=C2/SC(=O)N(CC(=O)N3CCCC3)C2=O)c1,0.7,14.0*,2.9,-2.1,-2.5
COc1ccc(NC(=O)/C(Cl)=C(/Cl)S(=O)Cc2ccccc2Cl)cn1 (configuration not stated),.,.,.,88.7*,.
O=C(COc1ccc(Br)cc1Cl)NC(=S)Nc1ccccn1,69.2*,0.6,16.0,-28.3,-1.1
Cc1ccc(Cl)cc1NC(=O)COC(=O)CC1CCCCC1,-23.1,.,-15.3,1.9,-2.4
O=C(Nc1ccccc1)c1cc(C2COCCN2C(=O)C2CC2)on1 (configuration not stated),-12.3,.,10.5,.,.
CCN1CCN(C(=O)C(Cc2ccccc2)NC(=O)c2ccc(Cl)c(S(=O)(=O)N(C)C)c2)CC1 (configuration not stated),11.8,.,-1.8,-0.5,.
CCCC(=O)c1ccc(N2CCN(C(=O)c3ccccc3)CC2)c(F)c1,7.8,.,18.2,3.7,2.5
Cc1cc(C(=O)Cn2ncc(Cl)c(Cl)c2=O)c(C)n1CC(F)(F)F,64.2*,-7.3,-15.9,-45.1,7.2
CC1CCCC(NC(=O)COC(=O)[C@@H](NC(=O)c2ccc(F)cc2)C(C)C)C1C (some centres not stated),19.6,.,-21.0,7.6,.
Cc1ccccc1NC(=O)C(C)n1c2ccccc2c2nc(=O)cc(C)n21 (configuration not stated),23.9,0.0,-5.7,-9.8,4.8
SMILES,TROY NFkB inh,HIF activator,NR2E3 ag-1,EBV LMP1 NFkB,NR2E3 ag-2
COc1ccc(Br)cc1CSC(=N)N,22.1,-0.4,-8.9,0.5,-2.2
CC(=O)Nc1ccc2c(c1)CCCC2=O,1.8,9.6*,-12.5,-2.4,-3.2
CC(=O)Nc1nc(C)c(-c2csc(Nc3cccc([N+](=O)[O-])c3)n2)s1,37.5,-0.8,32.5,49.9*,0.8
CC(C)OCCCN(C)C1CCN(S(=O)(=O)c2ccc(-c3ccc(=O)[nH]n3)s2)CC1,1.7,-0.5,-21.2,4.9,2.9
CC(=O)NC(c1ccc2ccccc2c1)c1ccc2cccnc2c1O (configuration not stated),34.5,89.9*,-4.4,48.9*,-4.0
Oc1c(Cl)cc(CN2CCCCC2)c2cccnc12,18.3,4.4,-16.0,62.9*,-1.8
Cc1nn(CCCC(=O)Nc2cc(Oc3ccc(F)cc3)cc([N+](=O)[O-])c2)c(C)c1[N+](=O)[O-],38.5,-0.5,-18.5,8.2,-1.2
CCCCCCCOC(=O)C[N+](C)(C)CCOC1CC2CCC1(C)C2(C)C (configuration not stated),63.1*,-0.8,9.0,10.7,.
CCN1C[C@@H]2[C@@H]3C(=O)N(Cc4ccccc4)C(=O)[C@@H]3[C@](Cc3ccccc3)(C1=O)N2C(=O)c1ccc(C)cc1,1.9,.,5.0,9.5,.
CCn1c(=O)cc(C(=O)OC)sc1=Nc1ccc(F)c(F)c1,4.9,0.3,-10.8,84.1*,0.1
CN1CCN(CC(=O)Nc2cccc(S(=O)(=O)N(C)c3ccccc3)c2)CC1,-5.2,.,-26.8,74.0*,3.0
Cc1cc(C(=O)O)oc(=O)c1,2.2,219.3*,-4.2,-3.9,-3.2
CC(=O)NC(CCS(C)(=O)=O)C(=O)Nc1c(F)cccc1F (configuration not stated),-5.4,-0.4,1.6,71.5*,-2.0
CCC(NC(=O)c1ccccc1NC(=O)c1ccccc1)C(=O)O (configuration not stated),-13.4,0.0,0.8,-6.8,1.4
c1ccc([C@H]2CN3C(=N2)Sc2ccccc23)cc1,-6.5,.,-108.7,-42.8,-2.3
Cc1ccccc1N=C1NN=C(c2ccccc2F)CS1,57.0*,1.8,-18.1,19.2,-5.5
COc1cc(-c2cc(-c3ccccc3)nc(SCC(=O)Nc3nccs3)c2C#N)cc(OC)c1OC,7.8,-0.5,11.4,-5.8,8.8
Cc1cccc(NC(=O)CCCNC(=O)c2ccc(Cl)cc2)n1,22.4,0.0,-12.7,2.9,3.0
Cc1cc(CN(C)C(=O)c2ccc(OC3CCN(CCc4ccccc4)CC3)cc2)on1,1.8,-0.8,24.9,-2.8,2.0
CC(=O)c1ccc(S(=O)(=O)N2CCN(C(=O)c3ccc(COc4ccccc4)o3)CC2)cc1,14.3,.,22.6,8.7,.
Cc1ccc(OCC(=O)NC(=S)Nc2ccccn2)c(Br)c1,79.4*,-2.7,-11.1,21.2,2.9
Cc1ccc(-c2nc(NC(=O)CSc3nnc4scc(-c5ccccc5)n34)ns2)cc1,52.2*,0.4,-10.1,-3.6,-2.4
COc1ccc(CC(=O)Nc2ccc(S(=O)(=O)Nc3cc(C)nc(C)n3)cc2)cc1OC,-0.5,.,-5.4,0.4,.
CCN(CC)S(=O)(=O)c1cc(NC(=O)Cc2ccc(S(=O)(=O)N3CCOCC3)s2)ccc1Cl,33.9,.,19.0,12.2,.
COc1ccc(NC(=O)C2CCN(S(=O)(=O)c3ccc4c(c3)CC(C)N4C(C)=O)CC2)cc1OC (configuration not stated),3.3,677.6*,2.4,6.0,-0.9
Cc1ccoc1C(=O)Nc1ccc2ccccc2c1,0.6,-1.9,-109.9,6.2,-3.7
